In PMC2903386 (The Journal of Biological Chemistry, 2010):

Columns and labels:
MMP-8 [1] = biological target: MMP-8 (Homo sapiens, UniProt P22894); experiment: Cleavage by purified MMP-8; format: in vitro ADME; conditions: purified enzyme; data not shown
[2] = Tumor standardized uptake value; format: in vivo; conditions: PyMT, mouse, iv, 10 nmol
cathepsin H = experiment: Cleavage by purified cathepsin H; format: in vitro ADME; conditions: human
Outline: (§1)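 Commercial active purified enzymes were each used at 50 nM with 5 μM Cy5-labeled test peptide in the manufacturer's recommended buffer. The figure legend gives 2 h; the methods text gives 4 h. Samples were boiled 1 min in Tricine sample buffer, run on 10–20% Tricine gels and imaged (ex 628 ± 20 nm, em >700 nm). Percent cleaved versus uncleaved was quantitated from gel fluorescence.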

pancreatic elastase = pancreatic elastase (Sus scrofa, UniProt P00772); experiment: Cleavage by pancreatic elastase; format: in vitro ADME, porcine; conditions: 5 μM Cy5-labeled peptide, pancreatic elastase (ELA-1), gel
Sequence of pancreatic elastase (P00772 27-266): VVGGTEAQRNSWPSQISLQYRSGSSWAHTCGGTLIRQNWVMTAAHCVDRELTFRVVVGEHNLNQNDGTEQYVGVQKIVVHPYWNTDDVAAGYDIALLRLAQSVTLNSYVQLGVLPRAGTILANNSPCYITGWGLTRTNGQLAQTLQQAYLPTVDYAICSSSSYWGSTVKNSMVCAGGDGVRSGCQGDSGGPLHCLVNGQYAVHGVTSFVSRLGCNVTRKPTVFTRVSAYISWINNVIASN
Outline: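 5 μM Cy5-labeled test peptide was exposed to pancreatic elastase (ELA-1), with or without 60 μM α1-antitrypsin. Neutrophil/leukocyte elastase (two sources) and tumor extract (2.0 to 0.25%) were tested in parallel. Cleavage was read from fluorescent Tricine gel electrophoresis.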

[3] = Cleavage of ACPP by PyMT tumor cystic fluid; format: in vitro ADME, mouse; conditions: 5 μM Cy5-labeled peptide, 2% cystic fluid from PyMT tumors, 2 h, 37 °C, gel
Outline: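 Cystic fluid was aspirated with a 28-gauge syringe from surgically exposed fluid-filled mammary tumor nodules of PyMT mice. 5 μM Cy5 peptide in PBS with 1 μM ZnCl2 was digested with cystic fluid (2%) at 37 °C. Aliquots were taken from 20 min to 18 h, with 2 h reported. Protease inhibitors (e.g. Ca-DTPA, TPEN, aprotinin, E-64, leupeptin, pepstatin A) were used at manufacturers' recommended concentrations. Read-out was gel fluorescence.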

MMP-9 = MMP-9 (Homo sapiens, UniProt P14780); experiment: Cleavage by purified MMP-9; format: in vitro ADME; conditions: 5 μM Cy5-labeled peptide, 50 nM enzyme, 2 h, Tricine gel, UVP software
Sequence of MMP-9 (P14780 107-707 limits assumed): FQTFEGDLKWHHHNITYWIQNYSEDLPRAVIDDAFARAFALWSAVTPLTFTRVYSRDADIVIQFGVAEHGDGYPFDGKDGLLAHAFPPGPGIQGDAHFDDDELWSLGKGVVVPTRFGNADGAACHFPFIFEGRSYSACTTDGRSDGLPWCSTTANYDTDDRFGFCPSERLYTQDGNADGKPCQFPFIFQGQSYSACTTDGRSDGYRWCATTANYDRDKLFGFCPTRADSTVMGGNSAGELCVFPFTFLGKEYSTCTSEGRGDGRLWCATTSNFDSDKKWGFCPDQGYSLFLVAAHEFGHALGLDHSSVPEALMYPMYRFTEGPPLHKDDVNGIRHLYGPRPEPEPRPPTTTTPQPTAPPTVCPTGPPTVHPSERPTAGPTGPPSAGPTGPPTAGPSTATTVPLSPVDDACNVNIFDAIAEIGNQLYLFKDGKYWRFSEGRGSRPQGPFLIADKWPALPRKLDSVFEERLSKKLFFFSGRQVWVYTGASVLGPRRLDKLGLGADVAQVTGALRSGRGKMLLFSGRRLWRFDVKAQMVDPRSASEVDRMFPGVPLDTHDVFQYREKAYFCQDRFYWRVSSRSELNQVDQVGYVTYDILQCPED
Outline: as §1

[4] = biological target: urokinase plasminogen activator (Homo sapiens, UniProt P00749); experiment: Cleavage by purified urokinase plasminogen activator; format: in vitro ADME
Outline: as §1

legumain [5] = biological target: legumain (Homo sapiens, UniProt Q99538); experiment: Cleavage by purified legumain; format: in vitro ADME; conditions: purified enzyme; data not shown
Sequence of legumain (Homo sapiens, UniProt Q99538) (Q99538 18-323 limits assumed, species assumed): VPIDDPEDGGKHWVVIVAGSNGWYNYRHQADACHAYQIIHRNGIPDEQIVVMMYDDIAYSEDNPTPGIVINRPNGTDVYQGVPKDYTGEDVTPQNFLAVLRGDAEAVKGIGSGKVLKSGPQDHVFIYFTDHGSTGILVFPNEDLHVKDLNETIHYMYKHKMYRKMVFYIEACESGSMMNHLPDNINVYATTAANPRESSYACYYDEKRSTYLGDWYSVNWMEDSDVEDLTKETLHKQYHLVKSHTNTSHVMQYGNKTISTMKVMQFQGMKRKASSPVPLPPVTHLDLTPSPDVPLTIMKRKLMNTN

cathepsin L = cathepsin L (Homo sapiens, UniProt P07711); experiment: Cleavage by purified cathepsin L; format: in vitro ADME; conditions: 5 μM Cy5-labeled peptide, 50 nM enzyme, 2 h, Tricine gel, UVP software
Sequence of cathepsin L (P07711 114-333): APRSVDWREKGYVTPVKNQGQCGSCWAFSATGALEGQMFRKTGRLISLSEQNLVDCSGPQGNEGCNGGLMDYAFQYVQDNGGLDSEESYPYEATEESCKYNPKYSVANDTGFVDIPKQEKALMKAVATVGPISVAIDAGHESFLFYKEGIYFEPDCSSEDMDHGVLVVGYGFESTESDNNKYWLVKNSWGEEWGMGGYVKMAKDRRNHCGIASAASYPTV
Outline: as §1

factor Xa = factor Xa (Homo sapiens, UniProt P00742); experiment: Cleavage by purified factor Xa; format: in vitro ADME; conditions: 5 μM Cy5-labeled peptide, 50 nM enzyme, 2 h, Tricine gel, UVP software
Sequence of factor Xa (P00742 235-488 limits assumed): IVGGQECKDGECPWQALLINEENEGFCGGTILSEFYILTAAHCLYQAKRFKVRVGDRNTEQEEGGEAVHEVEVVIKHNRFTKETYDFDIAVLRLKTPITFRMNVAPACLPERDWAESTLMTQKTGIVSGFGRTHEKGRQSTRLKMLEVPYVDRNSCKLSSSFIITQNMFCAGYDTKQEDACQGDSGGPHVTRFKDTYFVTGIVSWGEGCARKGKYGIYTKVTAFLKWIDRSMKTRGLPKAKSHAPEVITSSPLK
Sequence of factor Xa (P00742 41-179 partner limits assumed): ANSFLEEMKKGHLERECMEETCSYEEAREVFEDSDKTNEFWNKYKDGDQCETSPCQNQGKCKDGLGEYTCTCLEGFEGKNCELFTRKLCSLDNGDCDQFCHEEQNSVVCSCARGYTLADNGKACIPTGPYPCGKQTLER
Outline: as §1

MMP-2 = MMP-2 (Homo sapiens, UniProt P08253); experiment: Cleavage by purified MMP-2; format: in vitro ADME; conditions: 5 μM Cy5-labeled peptide, 50 nM enzyme, 2 h, Tricine gel, UVP software
Outline: as §1

MMP12 = MMP12 (Homo sapiens, UniProt P39900); experiment: Cleavage by purified MMP12; format: in vitro ADME; conditions: purified enzyme; at times only visible upon gel overexposure
Sequence of MMP12 (P39900 106-268 limits assumed): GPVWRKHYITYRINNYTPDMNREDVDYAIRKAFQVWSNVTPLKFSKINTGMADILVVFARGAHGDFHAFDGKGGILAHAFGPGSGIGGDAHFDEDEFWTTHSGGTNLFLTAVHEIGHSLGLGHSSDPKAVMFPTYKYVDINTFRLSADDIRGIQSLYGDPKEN

leukocyte elastase = leukocyte elastase (Homo sapiens, UniProt P08246); experiment: Cleavage by leukocyte elastase; format: in vitro ADME; conditions: 5 μM Cy5-labeled peptide, leukocyte elastase (ELA-2 from a different source), gel
Sequence of leukocyte elastase (P08246 30-267): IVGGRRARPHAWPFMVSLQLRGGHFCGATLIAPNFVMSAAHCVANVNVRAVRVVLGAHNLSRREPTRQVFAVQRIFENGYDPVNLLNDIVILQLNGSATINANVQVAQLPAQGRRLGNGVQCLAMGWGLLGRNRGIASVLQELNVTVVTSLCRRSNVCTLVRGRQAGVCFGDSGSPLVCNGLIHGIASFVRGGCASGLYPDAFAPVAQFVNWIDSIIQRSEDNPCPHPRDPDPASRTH
Outline: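 Commercial active-form purified enzyme at 50 nm was incubated with 5 μm Cy5-labeled peptide in the manufacturer's recommended buffer. Samples were mixed with Tricine sample buffer, boiled 1 min, and resolved on 10–20% Tricine acrylamide gels. Gels were imaged quantitatively at excitation 628 ± 20 nm and emission >700 nm, and the percentage of cleaved versus uncleaved peptide was quantified.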

MMP-14 = experiment: Cleavage by purified MMP-14; format: in vitro ADME
Outline: as §1

PyMT mammary tumors = experiment: Fluorescence imaging contrast in PyMT tumor-bearing mice; format: in vivo, mouse; conditions: live mice, 100 μl of 100 μM Cy5-labeled ACPP, imaged 6 h post injection
Outline: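 PyMT transgenic mice bearing spontaneous mammary tumors were anesthetized with ketamine 80 mg/kg plus midazolam 5 mg/kg (1:1) and weighed. They were injected via the tail vein with Cy5 peptide: free peptide 100 μl of 100 μM (10 nmol) or albumin-reactive peptide 100 μl of 30 μM (3 nmol). Maestro imaging (ex 640 ± 24 nm, em >700 nm) was done at 6 h or 48 h, comparing tumor with adjacent normal tissue.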

factor VIIa = experiment: Cleavage by purified factor VIIa; format: in vitro ADME; conditions: human
Outline: as §1

factor IXa = factor IXa (Homo sapiens, UniProt P00740); experiment: Cleavage by purified factor IXa; format: in vitro ADME; conditions: 5 μM Cy5-labeled peptide, 50 nM enzyme, 2 h, Tricine gel, UVP software
Sequence of factor IXa (P00740 227-461 limits assumed): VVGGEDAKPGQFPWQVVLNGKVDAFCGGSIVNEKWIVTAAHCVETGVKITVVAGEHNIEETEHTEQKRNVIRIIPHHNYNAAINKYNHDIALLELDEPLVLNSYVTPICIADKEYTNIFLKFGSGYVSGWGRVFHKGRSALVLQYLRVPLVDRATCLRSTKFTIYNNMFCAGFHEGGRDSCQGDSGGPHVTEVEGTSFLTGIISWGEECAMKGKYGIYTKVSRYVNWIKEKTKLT
Sequence of factor IXa (P00740 47-191 partner limits assumed): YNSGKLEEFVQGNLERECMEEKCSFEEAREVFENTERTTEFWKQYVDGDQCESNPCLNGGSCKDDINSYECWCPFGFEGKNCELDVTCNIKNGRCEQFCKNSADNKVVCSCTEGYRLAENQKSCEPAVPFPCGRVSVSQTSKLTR
Outline: as §1

cathepsin B = cathepsin B (Homo sapiens, UniProt P07858); experiment: Cleavage by purified cathepsin B; format: in vitro ADME; conditions: 5 μM Cy5-labeled peptide, 50 nM enzyme, 2 h, Tricine gel, UVP software
Outline: as §1

[6] = biological target: tissue plasminogen activator (Homo sapiens, UniProt P00750); experiment: Cleavage by purified tissue plasminogen activator; format: in vitro ADME; conditions: 5 μM Cy5-labeled peptide, 50 nM enzyme, 2 h, Tricine gel, UVP software
Sequence of tissue plasminogen activator (P00750 36-562): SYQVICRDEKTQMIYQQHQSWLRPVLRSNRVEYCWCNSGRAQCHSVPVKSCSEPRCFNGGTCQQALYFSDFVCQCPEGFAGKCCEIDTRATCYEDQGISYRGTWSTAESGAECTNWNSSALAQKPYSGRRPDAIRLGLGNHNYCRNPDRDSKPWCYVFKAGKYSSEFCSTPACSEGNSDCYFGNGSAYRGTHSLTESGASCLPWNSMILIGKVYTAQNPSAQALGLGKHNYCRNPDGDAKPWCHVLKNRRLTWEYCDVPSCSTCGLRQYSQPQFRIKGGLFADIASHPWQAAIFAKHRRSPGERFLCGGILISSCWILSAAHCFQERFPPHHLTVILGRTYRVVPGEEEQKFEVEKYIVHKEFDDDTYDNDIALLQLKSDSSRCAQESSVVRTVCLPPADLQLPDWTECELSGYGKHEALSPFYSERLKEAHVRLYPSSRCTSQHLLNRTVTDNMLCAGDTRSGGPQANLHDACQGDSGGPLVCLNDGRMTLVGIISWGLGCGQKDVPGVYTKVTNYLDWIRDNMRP
Outline: as §1

factor XIIa = factor XIIa (Homo sapiens, UniProt P00748); experiment: Cleavage by purified factor XIIa; format: in vitro ADME; conditions: 5 μM Cy5-labeled peptide, 50 nM enzyme, 2 h, Tricine gel, UVP software
Sequence of factor XIIa (P00748 373-615 limits assumed): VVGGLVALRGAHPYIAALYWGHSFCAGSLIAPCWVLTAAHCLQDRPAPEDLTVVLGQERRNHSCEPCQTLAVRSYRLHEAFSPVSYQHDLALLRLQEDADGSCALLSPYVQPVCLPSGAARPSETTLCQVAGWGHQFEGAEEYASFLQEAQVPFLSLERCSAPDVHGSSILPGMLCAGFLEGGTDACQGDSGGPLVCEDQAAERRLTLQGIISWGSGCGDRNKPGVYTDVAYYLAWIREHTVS
Outline: as §1

thrombin = thrombin (Homo sapiens, UniProt P00734); experiment: Cleavage by purified thrombin; format: in vitro ADME; conditions: 5 μM Cy5-labeled peptide, 50 nM enzyme, 2 h, Tricine gel, UVP software
Outline: as §1

MMP-13 [7] = biological target: MMP-13 (Homo sapiens, UniProt P45452); experiment: Cleavage by purified MMP-13; format: in vitro ADME; conditions: purified enzyme; data not shown
Tumor uptake = format: in vivo; conditions: nude, mouse, tumor (MDA-MB-435 M4A4 xenograft), iv, 10 nmol
Outline: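 After imaging, mice were euthanized with isoflurane. 30 mg of each tissue was homogenized in 100 μl Tris pH 7.6 with 1% SDS, heated to 85 °C for 10 min, microwaved 10 s and spun at 20,500 × g for 15 min, then imaged. Tissue-specific spiked standards calibrated fluorescence. SUV = tissue peptide molality ÷ injected dose (mol/kg body weight). Values are means ± S.D.; two-tailed t tests.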

kallikrein 5 = kallikrein 5 (Homo sapiens, UniProt Q9Y337); experiment: Cleavage by purified kallikrein 5; format: in vitro ADME; conditions: 5 μM Cy5-labeled peptide, 50 nM enzyme, 2 h, Tricine gel, UVP software
Sequence of kallikrein 5 (Q9Y337 67-293 limits assumed): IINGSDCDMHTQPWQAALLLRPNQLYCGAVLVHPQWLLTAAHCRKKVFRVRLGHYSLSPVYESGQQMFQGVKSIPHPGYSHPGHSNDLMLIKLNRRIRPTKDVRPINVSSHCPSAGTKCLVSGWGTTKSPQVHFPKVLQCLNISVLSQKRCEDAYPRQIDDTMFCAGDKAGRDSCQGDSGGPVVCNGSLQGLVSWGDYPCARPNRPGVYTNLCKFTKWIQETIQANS
Outline: as §1

factor XIa = factor XIa (Homo sapiens, UniProt P03951); experiment: Cleavage by purified factor XIa; format: in vitro ADME; conditions: 5 μM Cy5-labeled peptide, 50 nM enzyme, 2 h, Tricine gel, UVP software
Sequence of factor XIa (P03951 388-625 limits assumed): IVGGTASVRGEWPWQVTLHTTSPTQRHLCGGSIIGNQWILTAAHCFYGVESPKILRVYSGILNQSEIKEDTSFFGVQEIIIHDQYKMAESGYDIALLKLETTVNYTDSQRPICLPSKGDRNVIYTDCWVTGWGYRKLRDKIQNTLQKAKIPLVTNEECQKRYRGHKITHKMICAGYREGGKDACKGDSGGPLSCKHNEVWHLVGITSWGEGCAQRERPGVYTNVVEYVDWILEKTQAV
Sequence of factor XIa (P03951 19-387 partner limits assumed): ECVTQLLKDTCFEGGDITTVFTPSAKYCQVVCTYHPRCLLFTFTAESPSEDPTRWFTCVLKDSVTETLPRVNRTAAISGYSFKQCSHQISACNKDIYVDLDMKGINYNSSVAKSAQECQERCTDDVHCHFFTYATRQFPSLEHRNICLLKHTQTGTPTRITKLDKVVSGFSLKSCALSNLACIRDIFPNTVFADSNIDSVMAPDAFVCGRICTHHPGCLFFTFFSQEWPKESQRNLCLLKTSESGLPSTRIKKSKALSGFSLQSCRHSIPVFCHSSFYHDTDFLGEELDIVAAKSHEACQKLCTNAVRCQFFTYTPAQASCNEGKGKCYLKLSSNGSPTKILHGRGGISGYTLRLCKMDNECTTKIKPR
Outline: as §1

matriptase [8] = biological target: matriptase (Homo sapiens, UniProt Q9Y5Y6); experiment: Cleavage by purified matriptase; format: in vitro ADME; conditions: purified enzyme; data not shown
Sequence of matriptase (Homo sapiens, UniProt Q9Y5Y6) (Q9Y5Y6 615-855 limits assumed, species assumed): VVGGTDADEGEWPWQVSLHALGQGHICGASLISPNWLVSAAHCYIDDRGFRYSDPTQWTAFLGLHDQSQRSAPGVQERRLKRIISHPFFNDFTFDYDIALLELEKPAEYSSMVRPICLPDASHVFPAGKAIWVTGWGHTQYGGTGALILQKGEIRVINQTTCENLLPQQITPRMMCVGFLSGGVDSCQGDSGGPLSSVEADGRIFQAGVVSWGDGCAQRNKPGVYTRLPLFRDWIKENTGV

[9] = tested on: prostate-specific antigen; experiment: prostate-specific antigen; conditions: up to 2 h
MMP-13 [10] = experiment: MMP-13
enterokinase = experiment: enterokinase; conditions: up to 2 h
matriptase [11] = experiment: matriptase
MMP-8 [12] = experiment: MMP-8
legumain [13] = experiment: legumain
hepsin = experiment: hepsin; conditions: up to 2 h
plasmin = plasmin (Homo sapiens, UniProt P00747); experiment: Effect of inhibitor on plasmin cleavage of RLQLKL ACPP; format: biochemical; conditions: 5 μM Cy5-labeled RLQLKL ACPP, gel
[14] = Effect of inhibitors on cleavage of RLQLKL ACPP by tumor extract; format: biochemical, mouse; conditions: 5 μM Cy5-labeled RLQLKL ACPP, tumor extract 2.0 to 0.25%; 60 μM α1-antitrypsin; gel
Outline: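 Fresh tumor tissue was gently homogenized in PBS on ice and spun at 14,000 × g for 1 min; the supernatant served as the extract. The 5 μm Cy5 peptide was digested at 37 °C in PBS containing 1 μm ZnCl2, with or without 60 μm α1-antitrypsin. Aliquots were taken from 20 min to 18 h, with the 2-h point reported. Cleavage was quantified by Tricine gel and fluorescence imaging.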

[15] = Effect of inhibitors on cleavage of RLQLKL ACPP by PyMT tumor cystic fluid; format: biochemical, mouse; conditions: 5 μM Cy5-labeled RLQLKL ACPP, 2% cystic fluid, 2 h; 5 mM Ca-DTPA, 50 μM TPEN, 18 μM SB3CT, 50 nM GM6001, 0.26 μM prinomastat, 150 nM aprotinin, 100 μM leupeptin, 60 μM α1-antitrypsin; gel
Outline: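 Cystic fluid was aspirated by syringe from surgically exposed fluid-filled mammary tumor nodules of PyMT mice. The 5 μm Cy5 peptide was incubated at 37 °C for 2 h in PBS with 1 μm ZnCl2. Inhibitors were used at manufacturer-recommended concentrations, including 10 μm E-64, 1 μm pepstatin A, protease inhibitor mixture III (1:1000) and mixture III plus DTPA. Cleavage was read by Tricine gel electrophoresis and Cy5 fluorescence imaging.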

Sequence of MMP-8 (Homo sapiens, UniProt P22894) (P22894 101-467, species assumed): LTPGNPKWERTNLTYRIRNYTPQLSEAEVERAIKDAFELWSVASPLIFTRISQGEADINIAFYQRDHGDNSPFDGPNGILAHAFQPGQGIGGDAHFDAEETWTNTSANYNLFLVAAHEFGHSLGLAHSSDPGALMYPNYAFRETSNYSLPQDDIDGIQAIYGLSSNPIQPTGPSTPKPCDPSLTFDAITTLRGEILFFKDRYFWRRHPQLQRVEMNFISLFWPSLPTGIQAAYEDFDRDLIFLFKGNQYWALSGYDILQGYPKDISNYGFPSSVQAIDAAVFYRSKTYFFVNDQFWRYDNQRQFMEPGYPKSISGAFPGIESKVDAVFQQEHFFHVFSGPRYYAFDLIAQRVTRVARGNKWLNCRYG

In the case of `CC[N+]1=C(C=CC=CC=C2N(CCCCCC(=O)NCCN3C(=O)CC(SC[C@@H](NC(=O)[C@@H](CCCNC(=N)N)NC(=O)[C@@H](CCCNC(=N)N)NC(=O)[C@@H](CCCNC(=N)N)NC(=O)[C@@H](CCCNC(=N)N)NC(=O)[C@@H](CCCNC(=N)N)NC(=O)[C@@H](CCCNC(=N)N)NC(=O)[C@@H](CCCNC(=N)N)NC(=O)[C@@H](CCCNC(=N)N)NC(=O)[C@@H](CCCNC(=N)N)NC(=O)[C@H](CC(C)C)NC(=O)[C@H](CCCCN)NC(=O)[C@H](CC(C)C)NC(=O)[C@H](CCC(N)=O)NC(=O)[C@H](CC(C)C)NC(=O)[C@H](CCCNC(=N)N)NC(=O)CCCCCNC(=O)[C@@H](CCC(=O)O)NC(=O)[C@@H](CCC(=O)O)NC(=O)[C@@H](CCC(=O)O)NC(=O)[C@@H](CCC(=O)O)NC(=O)[C@@H](CCC(=O)O)NC(=O)[C@@H](CCC(=O)O)NC(=O)[C@@H](CCC(=O)O)NC(=O)[C@@H](CCC(=O)O)NC(=O)[C@H](N)CCC(=O)O)C(N)=O)C3=O)c3ccc(S(=O)(=O)O)cc3C2(C)C)C(C)(C)c2cc(S(=O)(=O)[O-])ccc21` (stereo partly shown) [RLQLKL ACPP], the “cleavage by MMP-8 (in words)” value (MMP-8 [1]) is reported as “no cleavage”, the SUV at 6 h [2] is reported as 0.39 ± 0.14 SUV and the metabolised at 2 h, 5 μM (cathepsin H) is reported as less than 3%. The “cleavage by pancreatic elastase (in words)” value (pancreatic elastase) was “effectively cleaved”, the “cleavage by cystic fluid (in words)” value [3] was “similarly to tumor tissue extracts” and the “percentage of cleavage by MMP-9” value (MMP-9) was “less than 3%”. For the same molecule, the “percentage of cleavage by urokinase plasminogen activator” value ([4]; 5 μM Cy5-labeled peptide, 50 nM enzyme, 2 h, Tricine gel, UVP software) was “less than 3%”, the “cleavage by urokinase (in words)” value ([4]; purified enzyme, data not shown) was “no cleavage” and the “cleavage by legumain (in words)” value (legumain [5]) was “no cleavage”. The “percentage of cleavage by cathepsin L” value (cathepsin L) was “less than 3%”, the “percentage of cleavage by factor Xa” value (factor Xa) was “less than 3%” and the “percentage of cleavage by MMP-2” value (MMP-2) was “less than 3%”. The “cleavage by MMP12 (in words)” value (MMP12) was “minimal cleavage”, the “cleavage by leukocyte elastase (in words)” value (leukocyte elastase) was “effectively cleaved” and the metabolised at 2 h, 5 μM (MMP-14) was less than 3%. For the same molecule, the “skin uptake versus PLGLAG ACPP (in words)” value (PyMT mammary tumors) was “significantly less”, the metabolised at 2 h, 5 μM (factor VIIa) was less than 3% and the “percentage of cleavage by factor IXa” value (factor IXa) was “less than 3%”. The “percentage of cleavage by cathepsin B” value (cathepsin B) was “less than 3%”, the “percentage of cleavage by tissue plasminogen activator” value [6] was “less than 3%” and the “percentage of cleavage by factor XIIa” value (factor XIIa) was “less than 3%”. The “percentage of cleavage by thrombin” value (thrombin) was “less than 3%”, the “cleavage by MMP-13 (in words)” value (MMP-13 [7]) was “no cleavage” and the SUV at 6 h (Tumor uptake) was 0.7 ± 0.27 SUV. For the same molecule, the “percentage of cleavage by kallikrein 5” value (kallikrein 5) was “less than 3%”, the “percentage of cleavage by factor XIa” value (factor XIa) was “less than 3%” and the “cleavage by matriptase (in words)” value (matriptase [8]) was “no cleavage”.

For NH2-e9-(ahx)-RLQLKL-r9-c-(Cy5)-NH2, the not cleaved [9] was “less than 3% cleavage”, the not cleaved (MMP-13 [10]) was “no cleavage” and the not cleaved (enterokinase) was “less than 3% cleavage”. For the same molecule, the not cleaved (matriptase [11]) was “no cleavage”, the not cleaved (MMP-8 [12]) was “no cleavage” and the not cleaved (legumain [13]) was “no cleavage”. For the same molecule, the not cleaved (hepsin) was “less than 3% cleavage”.

B1: serpin F2/α2-antiplasmin: plasmin-specific inhibitor (protein, UniProt P08697 40-491, looked up)
Alpha-2-antiplasmin: NQEQVSPLTLLKLGNQEPGGQTALKSPPGVCSRDPTPEQTHRLARAMMAFTADLFSLVAQTSTCPNLILSPLSVALALSHLALGAQNHTLQRLQQVLHAGSGPCLPHLLSRLCQDLGPGAFRLAARMYLQKGFPIKEDFLEQSEQLFGAKPVSLTGKQEDDLANINQWVKEATEGKIQEFLSGLPEDTVLLLLNAIHFQGFWRNKFDPSLTQRDSFHLDEQFTVPVEMMQARTYPLRWFLLEQPEIQVAHFPFKNNMSFVVLVPTHFEWNVSQVLANLSWDTLHPPLVWERPTKVRLPKLYLKHQMDLVATLSQLGLQELFQAPDLRGISEQSLVVSGVQHQSTLELSEVGVEAAAATSIAMSRMSLSSFSVNRPFLFFIFEDTTGLPLFVGSVRNPNPSAPRELKEQQDSPGNKDFLQSLKGFPRGDKLFGPDLKLVPPMEEDYPQFGSPK
For B1, the “inhibition of plasmin cleavage of RLQLKL ACPP (in words)” value (plasmin) was “did inhibit”, the “inhibition of tumor extract cleavage of RLQLKL ACPP (in words)” value [14] was “did not inhibit” and the “inhibition of cystic fluid cleavage of RLQLKL ACPP (in words)” value [15] was “did not inhibit”.
